Laboratory results: ChEMBL document CHEMBL2150969, “Design, synthesis and biological evaluation of nuclear receptor-degradation inducers” (Bioorg Med Chem, 2011)
Active and inactive are the calls of the source. No cut-off for these calls is given here.

Experiments:
[1] = target: Baculoviral IAP repeat-containing protein 2 (Homo sapiens) (UniProt Q13490); assay: Induction of cIAP1-mediated ERalpha degradation in human MCF7 cells at 1 to 30 uM after 24 hrs by Western blot analysis; assay type: cell-based
Method in brief: (§1)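 MCF-7 cells were kept in D-MEM with 10% FBS and penicillin/streptomycin, with 2 nM E2 as physiological agonist, at 37 °C under 5% CO2. Cells (1×10^6) were treated, lysed in SDS buffer and protein was BCA-normalized. Lysates ran on 10-20% SDS-PAGE and PVDF, blocked with 5% skim milk, then probed with rabbit polyclonal anti-ERα (1:200) and β-actin. Detection used HRP secondaries and ECL.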

[2] = target: Baculoviral IAP repeat-containing protein 2 (Homo sapiens) (UniProt Q13490); assay: Induction of FLAG-tagged cIAP1 expressed in human HT1080 cells assessed as RARalpha degradation at 30 uM after 24 hrs by Western blot analysis; assay type: cell-based; conditions: HT-1080
Method in brief: (§2)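 HT-1080 cells were grown in RPMI 1640 with 10% heat-inactivated FBS at 37 °C under 5% CO2. Cells (1×10^6) were treated, then lysed in SDS buffer and protein was equalized by BCA. Lysates ran on 10-20% SDS-PAGE and went to PVDF, blocked with 5% skim milk/TBS-T. Blots were probed with anti-CRABP-II or anti-RARα plus β-actin, HRP secondaries, and ECL detection.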

[3] = target: Baculoviral IAP repeat-containing protein 2 (Homo sapiens) (UniProt Q13490); assay: Induction of cIAP1-mediated ERalpha degradation in human MCF7 cells at 30 uM after 24 hrs by Western blot analysis; assay type: cell-based; method in brief: as §1
[4] = target: Baculoviral IAP repeat-containing protein 2 (Homo sapiens) (UniProt Q13490); assay: Induction of cIAP1-mediated AR degradation in human MCF7 cells at 30 uM after 24 hrs by Western blot analysis relative to control; assay type: cell-based
Method in brief: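 MCF-7 cells were grown in D-MEM with 10% FBS, penicillin/streptomycin and 10 nM DHT at 37 °C under 5% CO2. Cells (1×10^6) were treated, lysed in SDS buffer, and equal protein (by BCA) was run on 10-20% SDS-PAGE and transferred to PVDF. Blots were blocked in 5% skim milk/TBS-T, probed with mouse monoclonal anti-AR (1:200) and β-actin antibody, and read by ECL.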

[5] = tested on: HT-1080; assay: Induction of RARalpha degradation in human HT1080 cells at 10 uM after 24 hrs by Western blot analysis; assay type: functional, cell-based; method in brief: as §2
[6] = tested on: MCF7; assay: Induction of ERalpha degradation in human MCF7 cells at 30 uM after 24 hrs by Western blot analysis; assay type: functional, cell-based; method in brief: as §1
[7] = target: Baculoviral IAP repeat-containing protein 2 (Homo sapiens) (UniProt Q13490); assay: Induction of FLAG-tagged cIAP1 expressed in human HT1080 cells assessed as RARalpha degradation at 10 uM after 24 hrs by Western blot analysis; assay type: cell-based; conditions: HT-1080; method in brief: as §2
[8] = tested on: HT-1080; assay: Induction of CRABP-2 degradation in human HT1080 cells at 10 uM after 24 hrs by Western blot analysis; assay type: functional, cell-based; method in brief: as §2
[9] = target: Baculoviral IAP repeat-containing protein 2 (Homo sapiens) (UniProt Q13490); assay: Induction of FLAG-tagged cIAP1 expressed in human HT1080 cells assessed as CRABP-2 degradation at 1 to 30 uM after 24 hrs by Western blot analysis; assay type: cell-based; conditions: HT-1080; method in brief: as §2
[10] = target: Baculoviral IAP repeat-containing protein 2 (Homo sapiens) (UniProt Q13490); assay: Induction of FLAG-tagged cIAP1 expressed in human HT1080 cells assessed as RARalpha degradation at 10 uM after 6 hrs by Western blot analysis in presence of proteasome inhibitor MG132 added 30 mins prior to compound treatment; assay type: cell-based; conditions: HT-1080; method in brief: as §2
[11] = target: Baculoviral IAP repeat-containing protein 2 (Homo sapiens) (UniProt Q13490); assay: Induction of FLAG-tagged cIAP1 expressed in human HT1080 cells assessed as RARalpha degradation after 24 hrs by Western blot analysis; assay type: cell-based; conditions: HT-1080; method in brief: as §2
[12] = target: Baculoviral IAP repeat-containing protein 2 (Homo sapiens) (UniProt Q13490); assay: Induction of FLAG-tagged cIAP1 expressed in human HT1080 cells assessed as RARalpha degradation at 10 uM after 6 hrs by Western blot analysis in presence of RAR antagonist LE540 added 30 mins prior to compound treatment; assay type: functional, cell-based; conditions: HT-1080; method in brief: as §2

Chain of Baculoviral IAP repeat-containing protein 2 (Homo sapiens) (Q13490 whole entry): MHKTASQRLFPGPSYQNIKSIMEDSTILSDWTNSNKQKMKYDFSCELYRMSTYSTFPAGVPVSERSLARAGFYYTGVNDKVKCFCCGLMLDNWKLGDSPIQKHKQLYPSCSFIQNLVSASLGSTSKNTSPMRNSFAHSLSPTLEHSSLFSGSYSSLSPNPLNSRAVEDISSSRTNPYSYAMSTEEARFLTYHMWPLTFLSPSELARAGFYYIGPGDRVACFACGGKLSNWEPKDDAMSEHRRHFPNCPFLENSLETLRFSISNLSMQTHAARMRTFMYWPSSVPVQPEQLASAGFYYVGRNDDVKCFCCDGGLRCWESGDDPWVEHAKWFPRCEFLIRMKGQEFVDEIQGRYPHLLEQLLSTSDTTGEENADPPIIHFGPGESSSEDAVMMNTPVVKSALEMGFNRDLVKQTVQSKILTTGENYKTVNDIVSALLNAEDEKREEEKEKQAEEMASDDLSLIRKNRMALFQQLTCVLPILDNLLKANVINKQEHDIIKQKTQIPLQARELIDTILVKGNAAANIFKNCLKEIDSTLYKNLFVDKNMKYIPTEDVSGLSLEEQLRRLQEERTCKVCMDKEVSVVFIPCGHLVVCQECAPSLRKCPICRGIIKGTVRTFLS

`CC(C)C[C@H](NC(=O)CCCc1ccccc1)C(=O)NCCOCCOCCNC(=O)CO/N=C1\CC[C@H]2[C@@H]3CCc4cc(O)ccc4[C@H]3CC[C@]12C` was tested, and the Activity [1] was “inactive”.
In the case of `CNC(=O)[C@H](CC(C)C)NC(=O)[C@@H](O)[C@H](N)Cc1ccccc1`, the Activity [2] is reported as “inactive”, the Activity [3] is reported as “inactive” and the Activity [4] is reported as “Active”.
For `CC(C)C[C@H](NC(=O)[C@@H](O)[C@H](N)Cc1ccccc1)C(=O)NCCOCCOCCNC(=O)CO/N=C1\CC[C@H]2[C@@H]3CCc4cc(O)ccc4[C@H]3CC[C@]12C`, the Activity [3] was “Active”.
In the case of `CC(C)C[C@H](NC(=O)CCCc1ccccc1)C(=O)NCCOCCOCCOCC(=O)NCCCOc1cc(/C=C/C(=O)c2cc(C(C)(C)C)cc(C(C)(C)C)c2)ccc1C(=O)O`, the Activity [5] is reported as “inactive”.
With `C[C@]12CC[C@@H]3c4ccc(O)cc4CC[C@H]3[C@@H]1CCC2=O` the Activity [6] was “inactive”.
`CC1=C(/C=C/C(C)=C/C=C/C(C)=C/C(=O)O)C(C)(C)CC/C1=N\OCC(=O)NCCOCCOCCOC(=O)[C@H](CC(C)C)NC(=O)[C@@H](O)[C@H](N)Cc1ccccc1` was tested, and the Activity [7] was “inactive” and the Activity [8] was “Active”.
For `CC(C)C[C@H](NC(=O)[C@@H](O)[C@H](N)Cc1ccccc1)C(=O)NCCOCCOCCOCC(=O)NCCCOc1cc(/C=C/C(=O)c2cc(C(C)(C)C)cc(C(C)(C)C)c2)ccc1C(=O)O`, the Activity [9] was “inactive”, the Activity [10] was “inactive” and the Activity [11] was “Dose-dependent effect”. The Activity [12] was “inactive”.
`CC(C)C[C@H](NC(=O)[C@@H](O)[C@H](N)Cc1ccccc1)C(=O)NCCOCCOCCOCC(=O)O[C@H]1CC[C@H]2[C@@H]3CC[C@H]4CC(=O)CC[C@]4(C)[C@H]3CC[C@]12C` was tested, and the Activity [4] was “Active”.
